Experimental data from ChEMBL document CHEMBL4033754, “Antiobesity Effect of a Short-Length Peptide YY Analogue after Continuous Administration in Mice” (ACS Med Chem Lett, 2017).
Active and inactive are the calls of the source. The rule behind the calls is not given here. Where a SMILES comes first, the peptide text is derived from it. [ ]: non-standard residue; d: D form. The star is where a group is joined. ξ: configuration not given here. ξCha = NC(CC1CCCCC1)C(=O)O; Aib = CC(C)(N)C(=O)O; Bz = O=C(c1ccccc1)*

Key:
[1] = test system: Mus musculus; assay: Antiobesity activity in lean C57BL/6J mouse assessed as inhibition of food intake at 1 mg/kg administered via subcutaneous osmotic pumps for 3 continuous days relative to control; conditions: sc
[2] = molecular target: T1, Neuropeptide Y receptor type 2 (Homo sapiens, UniProt P49146); assay: Agonist activity at human Y2R expressed in CHO cell membranes assessed as [35S]GTPgammaS binding after 120 mins by liquid scintillation method; type: functional
T1 sequence (P49146 whole entry): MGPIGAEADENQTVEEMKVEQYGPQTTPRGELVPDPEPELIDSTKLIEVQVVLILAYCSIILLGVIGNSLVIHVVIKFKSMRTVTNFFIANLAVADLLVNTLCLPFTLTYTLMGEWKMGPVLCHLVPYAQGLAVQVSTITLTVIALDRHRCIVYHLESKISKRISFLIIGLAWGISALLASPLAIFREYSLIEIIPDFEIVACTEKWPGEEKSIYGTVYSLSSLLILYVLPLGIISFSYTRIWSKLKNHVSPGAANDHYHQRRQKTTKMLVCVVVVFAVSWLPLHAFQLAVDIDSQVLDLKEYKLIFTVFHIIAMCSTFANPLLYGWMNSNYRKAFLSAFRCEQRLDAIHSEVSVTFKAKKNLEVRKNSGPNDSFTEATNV

[3] = molecular target: T1, Neuropeptide Y receptor type 2; assay: Displacement of [125I]-PYY from human Y2R expressed in CHO cell membranes after 60 mins by liquid scintillation method
[4] = test system: Mus musculus; assay: Antiobesity activity in diet-induced obese C57BL/6J mouse model assessed as reduction in body weight at 1 mg/kg administered via subcutaneous osmotic pumps for 6 to 7 days relative to control; type: functional; set-up: scale not given: the % may be the effect or the level left
Method in brief: (§1)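 Male C57BL/6J DIO mice received peptides at 1 mg/(kg·day) by continuous subcutaneous osmotic pump for 6–7 days (n = 6 per group). Body weight reduction expressed as a percentage versus vehicle.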

[5] = test system: Mus musculus; assay: Mean absorption time in C57BL/6J mouse at 1 mg/kg through subcutaneous administration after 24 hrs by LC-MS/MS analysis; type: ADME, organism-based; conditions: in vivo, sc
Method in brief: (§2)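 Single 1 mg/kg dose, intravenous or subcutaneous, to C57BL/6J mice. Blood sampled at 5, 10, 15, 30 min and 1, 3, 6, 8, 24 h post-dose. Plasma peptide quantified by LC/MS/MS. Parameters derived from the mean (n = 3) plasma concentration–time profile.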

[6] = test system: Mus musculus; assay: AUC (0 to 24 hrs) in C57BL/6J mouse at 1 mg/kg, iv by LC-MS/MS analysis; type: ADME, organism-based; set-up: dose 1 mg/kg, time < 24 hr, route intravenous; conditions: in vivo
Method in brief: as §2

[7] = Mean residence time in C57BL/6J mouse at 1 mg/kg, iv after 24 hrs by LC-MS/MS analysis; type: ADME, organism-based; conditions: in vivo
Method in brief: as §2

[8] = AUC (0 to 24 hrs) in C57BL/6J mouse at 1 mg/kg through subcutaneous administration after 24 hrs by LC-MS/MS analysis; type: ADME, organism-based; set-up: time < 24 hr, dose 1 mg/kg, route subcutaneous; conditions: in vivo, sc
Method in brief: as §2

[9] = Tmax in C57BL/6J mouse at 1 mg/kg through subcutaneous administration after 24 hrs by LC-MS/MS analysis; type: ADME, organism-based; conditions: in vivo, sc
Method in brief: as §2

[10] = test system: Mus musculus; assay: Anorectic activity in lean mouse assessed as inhibition of food intake at 1000 nmol/kg through bolus subcutaneous administration relative to control; type: functional; conditions: sc
[11] = Plasma concentration in C57BL/6J mouse at 1 mg/kg, iv after 5 mins by LC-MS/MS analysis; type: ADME, organism-based
Method in brief: as §2

[12] = Volume of distribution at steady state in C57BL/6J mouse at 1 mg/kg, iv after 24 hrs by LC-MS/MS analysis; type: ADME, organism-based; conditions: in vivo, read-out: Vdss
Method in brief: as §2

[13] = Mean residence time in C57BL/6J mouse at 1 mg/kg through subcutaneous administration after 24 hrs by LC-MS/MS analysis; type: ADME, organism-based; conditions: in vivo, sc
Method in brief: as §2

[14] = test system: Mus musculus; assay: Total clearance in C57BL/6J mouse at 1 mg/kg, iv after 24 hrs by LC-MS/MS analysis; type: ADME, organism-based; conditions: in vivo
Method in brief: as §2

[15] = Cmax in C57BL/6J mouse at 1 mg/kg through subcutaneous administration after 24 hrs by LC-MS/MS analysis; type: ADME, organism-based; set-up: dose 1 mg/kg, route subcutaneous; conditions: in vivo, sc
Method in brief: as §2

[16] = Bioavailability in C57BL/6J mouse at 1 mg/kg through subcutaneous administration after 24 hrs by LC-MS/MS analysis; type: ADME, organism-based; conditions: in vivo, sc
Method in brief: as §2

[17] = test system: Mus musculus; assay: Antiobesity activity in diet-induced obese C57BL/6J mouse assessed as reduction in body weight at 1 mg/kg administered via subcutaneous osmotic pumps for 7 days relative to control; type: functional; set-up: scale not given: the % may be the effect or the level left
Method in brief: as §1

[18] = test system: Mus musculus; assay: Antiobesity activity in lean C57BL/6J mouse assessed as inhibition of food intake at 0.3 mg/kg administered via subcutaneous osmotic pumps for 3 continuous days relative to control; conditions: sc
[19] = test system: Mus musculus; assay: Anorectic activity in lean mouse assessed as inhibition of food intake at 300 nmol/kg through bolus subcutaneous administration relative to control; type: functional; conditions: sc
[20] = test system: Mus musculus; assay: Antiobesity activity in diet-induced obese C57BL/6J mouse assessed as inhibition of food intake at 1 mg/kg administered via subcutaneous osmotic pumps for 7 days measured on day 4 of dosing; type: functional, organism-based
Method in brief: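 DIO mice given peptides continuously by subcutaneous osmotic pump for 7 days (n = 6), with body weight and cumulative food intake tracked daily. Statistics versus vehicle by Student's t test or Aspin-Welch test.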

Row | EC50 [2] [nM] | IC50 [3] [nM] | SMILES | inhibition in vivo at 1 mg/kg [1] [%] | Activity [4] [%] | MAT [5] [h] | AUC [6] [µM·h] | MRT [7] [min] | AUC(0-t) at 24 h [8] [µM·h] | Tmax [9] [min] | concentration at 5 min [11] [nM] | Vd [12] [L/kg] | MRT [13] [min] | CL [14] [mL/min/kg] | Cmax [15] [nM] | other results
1 | 0.59 | 2.8 | CC(=O)N[C@@H](CO)C(=O)N(C)[C@H](C)C(=O)N[C@@H](CCCNC(=N)N)C(=O)N[C@@H](Cc1cnc[nH]1)C(=O)NC(CC1CCCCC1)C(=O)NC(CC1CCCCC1)C(=O)N[C@@H](CC(N)=O)C(=O)N[C@@H](CC(C)C)C(=O)NC(C)(C)C(=O)N[C@H](C(=O)N[C@@H](CCCNC(=N)N)C(=O)N[C@@H](CCC(N)=O)C(=O)N[C@@H](CCCNC(=N)N)C(=O)NC(CC1CCCCC1)C(N)=O)[C@@H](C)O (some centres not stated) | 28 |  |  |  |  |  |  |  |  |  |  |  | 
2 | 0.55 | 2 | CC(=O)N[C@@H](CO)C(=O)NC(C)(C)C(=O)N[C@@H](CCCNC(=N)N)C(=O)N[C@@H](Cc1cnc[nH]1)C(=O)NC(CC1CCCCC1)C(=O)NC(CC1CCCCC1)C(=O)N[C@@H](CC(N)=O)C(=O)N[C@@H](CC(C)C)C(=O)NC(C)(C)C(=O)N[C@H](C(=O)N[C@@H](CCCNC(=N)N)C(=O)N[C@@H](CCC(N)=O)C(=O)N[C@@H](CCCNC(=N)N)C(=O)NC(CC1CCCCC1)C(N)=O)[C@@H](C)O (some centres not stated) (Ac-S[Aib]RH[ξCha][ξCha]NL[Aib]TRQR[ξCha]-NH2) | 51 |  |  |  |  |  |  |  |  |  |  |  | 

The remaining lines, values behind:

Row | SMILES | EC50 [2] [nM] | IC50 [3] [nM] | inhibition in vivo at 1 mg/kg [1] [%] | Activity [4] [%] | MAT [5] [h] | AUC [6] [µM·h] | MRT [7] [min] | AUC(0-t) at 24 h [8] [µM·h] | Tmax [9] [min] | concentration at 5 min [11] [nM] | Vd [12] [L/kg] | MRT [13] [min] | CL [14] [mL/min/kg] | Cmax [15] [nM] | other results
3 | CC(C)C[C@H](NC(=O)[C@H](CC(N)=O)NC(=O)C(CC1CCCCC1)NC(=O)C(CC1CCCCC1)NC(=O)[C@H](Cc1cnc[nH]1)NC(=O)[C@H](CCCNC(=N)N)NC(=O)c1ccccc1)C(=O)NC(C)(C)C(=O)N[C@H](C(=O)N[C@@H](CCCNC(=N)N)C(=O)N[C@@H](CCC(N)=O)C(=O)N[C@@H](CCCNC(=N)N)C(=O)NC(CC1CCCCC1)C(N)=O)[C@@H](C)O (some centres not stated) (Bz-RH[ξCha][ξCha]NL[Aib]TRQR[ξCha]-NH2) | 2 | 7.4 |  | 0.4 | 2.72 | 3.56 | 27 | 0.209 | 15 | 7550 | 0.073 | 190 | 2.7 | 75.6 | inhibition in vivo at 1 µmol/kg [10]: 20%; bioavailability [16]: 5.9%
4 | CC(=O)N[C@@H](CO)C(=O)N1C[C@@H](O)C[C@@H]1C(=O)N[C@@H](CCCNC(=N)N)C(=O)N[C@@H](Cc1cnc[nH]1)C(=O)N[C@@H](CC1CCCCC1)C(=O)N[C@@H](CC1CCCCC1)C(=O)N[C@@H](CC(N)=O)C(=O)N[C@@H](CC(C)C)C(=O)NC(C)(C)C(=O)N[C@H](C(=O)N[C@@H](CCCNC(=N)N)C(=O)N[C@@H](CCC(N)=O)C(=O)N[C@@H](CCCNC(=N)N)C(=O)N[C@@H](CC1CCCCC1)C(N)=O)[C@@H](C)O [listing 1 of 2 here] |  |  |  |  | 0.14 | 0.18 | 10.8 | 0.0336 | 10.2 | 935 | 0.533 | 19.2 | 49.47 | 98.1 | 
5 | CC(=O)N[C@@H](CO)C(=O)N1C[C@@H](O)C[C@@H]1C(=O)N[C@@H](CCCNC(=N)N)C(=O)N[C@@H](Cc1cnc[nH]1)C(=O)N[C@@H](CC1CCCCC1)C(=O)N[C@@H](CC1CCCCC1)C(=O)N[C@@H](CC(N)=O)C(=O)N[C@@H](CC(C)C)C(=O)NC(C)(C)C(=O)N[C@H](C(=O)N[C@@H](CCCNC(=N)N)C(=O)N[C@@H](CCC(N)=O)C(=O)N[C@@H](CCCNC(=N)N)C(=O)N[C@@H](CC1CCCCC1)C(N)=O)[C@@H](C)O [listing 2 of 2 here] |  |  | 79 | -10.2 |  |  |  |  |  |  |  |  |  |  | Activity [17]: 7.4%; inhibition in vivo at 0.3 mg/kg [18]: 47%; inhibition in vivo at 0.3 µmol/kg [19]: 23%
6 | CC(=O)N[C@@H](CO)C(=O)N1C[C@@H](O)C[C@@H]1C(=O)N[C@@H](CCCNC(=N)N)C(=O)N[C@@H](Cc1cnc[nH]1)C(=O)NC(CC1CCCCC1)C(=O)NC(CC1CCCCC1)C(=O)N[C@@H](CC(N)=O)C(=O)N[C@@H](CC(C)C)C(=O)NC(C)(C)C(=O)N[C@H](C(=O)N[C@@H](CCCNC(=N)N)C(=O)N[C@@H](CCC(N)=O)C(=O)N[C@@H](CCCNC(=N)N)C(=O)NC(CC1CCCCC1)C(N)=O)[C@@H](C)O (some centres not stated) |  |  |  |  |  |  |  |  |  |  |  |  |  |  | inhibition [20]: Active
